# Screening results: PubChem BioAssay, Broad Institute
# An excerpt weighted towards active compounds, which were near 5.8% of everything screened.
# T cruzi growth: T. cruzi intracellular proliferation inhibitors, primary screen, cell-based, beta-gal Tulahuen parasites, NIH3T3 host, luminescence; T. cruzi beta-gal in NIH3T3, GalScreen luminescence, 90 h; inhibition, % at 8.34 µM; actives 5.9% (n = 77,000);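 active means mean inhibition above about 93%, with at least 55% of replicates each passing it, limit read from the data, passing the limit was not always enough; inconclusive means only one of those two conditions holds; inactive means neither condition holds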
# IDH1 mut inh: inhibitors of IDH1 R132H reductase, primary screen, biochemical, plate reader, single point. inhibition, % at 10 µM. Isocitrate dehydrogenase [NADP] cytoplasmic (Homo sapiens), O75874. AID 624101, 2012. diaphorase/resazurin fluorescence, 60 min. actives 0.18% (n = 70,000); in the data active means inhibition above about 34%; inconclusive means no clear call, values can overlap the other calls; inactive means below about 11%;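 further: 0% = DMSO and 100% = no enzyme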
# Target sequence (O75874 whole entry R132H): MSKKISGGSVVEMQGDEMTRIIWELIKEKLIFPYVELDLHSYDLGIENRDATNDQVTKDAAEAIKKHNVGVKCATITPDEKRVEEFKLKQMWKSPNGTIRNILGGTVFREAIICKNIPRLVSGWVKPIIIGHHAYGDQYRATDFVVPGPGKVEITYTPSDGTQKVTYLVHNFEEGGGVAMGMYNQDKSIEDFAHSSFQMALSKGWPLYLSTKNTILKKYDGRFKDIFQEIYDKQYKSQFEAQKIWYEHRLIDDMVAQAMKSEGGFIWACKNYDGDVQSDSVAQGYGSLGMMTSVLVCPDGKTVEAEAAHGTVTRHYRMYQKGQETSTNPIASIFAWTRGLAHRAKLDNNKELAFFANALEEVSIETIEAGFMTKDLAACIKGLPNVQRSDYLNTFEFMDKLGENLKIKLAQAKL
# GASC1 inh: inhibitors of GASC-1 (KDM4C) histone demethylase, primary screen, biochemical, single concentration HTS. GST-KDM4C 2-372, H3K9me3 peptide, LANCE TR-FRET. AID 720574, 2013. actives 0.15% (n = 96,000). Lysine-specific demethylase 4C (Homo sapiens), Q9H3R0. inhibition, % at 12.5 µM;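 active means mean replicate inhibition above about 25%, with at least 55% of replicates also reaching it, limit read from the data, passing the limit was not always enough; inconclusive means only one of those two conditions met; inactive means neither condition met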
#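 reagent = H3K9me3 peptide substrate, Fe(II), 2-oxoglutarate | system = GST-tagged GASC-1 (JMJD2C) catalytic fragment, aa 2-372 | amount = enzyme final amount 10 nM | read-out = Fall in 671/618 emission ratio as inhibition | medium = HEPES buffer, pH 7.5, plus ascorbate | schedule = 30 min reaction, 60 min detection, RT | measured by = LANCE TR-FRET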
# Pf Dd2 growth: P. falciparum Dd2 growth inhibitors, primary screen, SYBR Green fluorescence, single dose replicates; 72 h; stronger effect = lower value; activity change, % at 10 µM; actives 2.3% (n = 94,000); in the data active means activity change below about -80%; inconclusive means no clear call, values can overlap the other calls
# Starred values were filed as active, the others as inactive; ? = inconclusive; / = not tested or not shown.
SMILES,T cruzi growth,IDH1 mut inh,GASC1 inh,Pf Dd2 growth
CCCNC(=O)N1[C@@H](C#N)[C@H](c2ccccc2-c2ccccc2F)[C@@H]1CO,/,/,-2,-89*
CCCc1cn([C@H]2C[C@@H]3O[C@H](CO)CC[C@@H]3O[C@@H]2CCc2ccc(-c3ccc(OC)cc3)cc2)nn1,/,/,/,-83*
C[C@H](CO)N1C[C@H](C)[C@@H](CN(C)C(=O)Cc2ccncc2)Oc2cc(C#CC3(O)CCCC3)ccc2S1(=O)=O,/,/,0,18
N#C[C@@H]1[C@@H](c2ccc(C#CC3CCCC3)cc2)[C@H](CO)N1C(=O)Cc1ccccn1,/,/,-3,-74
C[C@@H]1CCCCO[C@@H](CN(C)C(=O)NC2CCCCC2)[C@H](C)CN([C@@H](C)CO)C(=O)c2cc(NC(=O)Nc3ccccc3)ccc2O1,5,0,0,-18
C[C@@H]1CCCCO[C@H](CN(C)C(=O)Nc2ccc(F)cc2)[C@H](C)CN([C@H](C)CO)C(=O)c2cc(NS(=O)(=O)c3cccs3)ccc2O1,79,/,-1,-86*
COc1ccccc1C#Cc1ccc([C@H]2[C@@H](CO)N(C(=O)C3CC3)[C@H]2C#N)cc1,89,0,/,?
C=CCN1C(=O)[C@@]2(O[C@@H](CCn3cc(CCO)nn3)[C@H]([Si](C)(C)c3ccc(OC)cc3)[C@H]2C)c2cc(NC(=O)c3ccc(OC)cc3)ccc21,/,66*,/,/
COCC(=O)N[C@@H]1C=C[C@H](CC(=O)N2CCCCC2)O[C@@H]1CO,-6,0,0,13
COCC#Cc1ccc2c(c1)O[C@H](CN(C)S(=O)(=O)c1ccc(F)cc1)[C@@H](C)CN([C@H](C)CO)S2(=O)=O,75,-6,1,-30
N#C[C@@H]1[C@H](c2ccc(C3=CCCCC3)cc2)[C@@H](CO)N1C(=O)NC1CCCC1,/,/,5,-83*
C[C@@H]1CN([C@@H](C)CO)C(=O)c2cccc(NC(=O)c3ccc(-c4nccs4)cc3)c2O[C@H]1CN(C)Cc1ccc(Oc2ccccc2)cc1,80,/,-6,-71
CNC[C@H]1Oc2cc(C#Cc3cccc(OC)c3)ccc2S(=O)(=O)N([C@H](C)CO)C[C@@H]1C,77,0,-2,-58
C[C@H](CO)N1C[C@H](C)[C@@H](CN(C)Cc2ccc3c(c2)OCO3)Oc2cc(-c3cccc(C(=O)N(C)C)c3)ccc2S1(=O)=O,/,0,-3,-71
COc1cccc(-c2ccc3c(c2)[C@@H]2[C@@H](CCN2C(=O)CC2CC2)[C@H](CO)N3C)c1,5,/,2,-18
Cc1ccc(S(=O)(=O)N(C)C[C@H]2OCCCC[C@H](C)Oc3ccc(NC(=O)Nc4ccc(C(F)(F)F)cc4)cc3C(=O)N([C@@H](C)CO)C[C@H]2C)cc1,/,/,-2,-66
C[C@@H]1CN([C@@H](C)CO)C(=O)c2cc(Br)cnc2O[C@@H]1CN(C)C(=O)C1CCOCC1,-13,19,39*,42
C[C@@H]1CN([C@@H](C)CO)C(=O)c2cccc(NC(=O)CCCCCC(=O)Nc3ccccc3N)c2O[C@@H]1CN(C)S(=O)(=O)c1ccccc1,/,/,0,-90*
COc1ccc2c3c(n(C)c2c1)[C@@H](CO)N(C(=O)Nc1ccc(F)cc1)CC31CN(C(=O)c2ccccc2F)C1,/,/,-5,-92*
C[C@@H]1CN([C@@H](C)CO)C(=O)c2cccc(NC(=O)CCCCCC(=O)Nc3ccccc3N)c2O[C@@H]1CN(C)S(=O)(=O)c1cn(C)cn1,/,/,-4,-16
CC(C)OC(=O)N(C)C[C@H]1OCc2ccccc2-c2c(n(C)c3ccccc23)C(=O)N([C@H](C)CO)C[C@H]1C,29,-2,-1,-83*
Cc1noc(C)c1S(=O)(=O)N(C)C[C@@H]1OCCCC[C@@H](C)Oc2ccc(NC(=O)Nc3ccc(C(F)(F)F)cc3)cc2C(=O)N([C@H](C)CO)C[C@H]1C,96,/,0,-92*
C[C@@H]1CN([C@@H](C)CO)C(=O)c2cc(NC(=O)C3CCCCC3)ccc2O[C@@H]1CN(C)Cc1ccc(C(=O)Nc2ccccc2N)cc1,75,/,-2,-89*
COc1ccc(CN(C)C[C@H]2OCCCC[C@@H](C)Oc3ccc(NC(=O)CCCCCC(=O)Nc4ccccc4N)cc3C(=O)N([C@H](C)CO)C[C@@H]2C)cc1,/,/,1,-83*
Cc1noc(C)c1S(=O)(=O)Nc1ccc2c(c1)C(=O)N([C@@H](C)CO)C[C@@H](C)[C@@H](CN(C)C(=O)Nc1cccc3ccccc13)OCCCC[C@H](C)O2,73,/,0,-87*
SMILES,T cruzi growth,IDH1 mut inh,GASC1 inh,Pf Dd2 growth
C[C@@H]1CN([C@@H](C)CO)C(=O)c2c(c3ccccc3n2C)-c2ccccc2CO[C@@H]1CN(C)S(=O)(=O)c1ccc(C(F)(F)F)cc1,/,/,0,-89*
C[C@H](CO)N1C[C@H](C)[C@@H](CN(C)C(=O)NC2CCCCC2)OCCCC[C@H](C)Oc2ccc(NS(=O)(=O)c3ccccc3)cc2C1=O,96,/,0,-62
C[C@H](CO)N1C[C@H](C)[C@H](CN(C)C(=O)c2ccc(F)cc2)OCc2ccccc2-c2c(n(C)c3ccccc23)C1=O,60,0,-2,-86*
C[C@H](NC(=O)N(C)C[C@H]1OCc2ccccc2-c2c(n(C)c3ccccc23)C(=O)N([C@@H](C)CO)C[C@@H]1C)c1ccccc1,91,/,-1,-81*
Cc1ccc(S(=O)(=O)N(C)C[C@@H]2Oc3c(NC(=O)CCCCCC(=O)Nc4ccccc4N)cccc3C(=O)N([C@@H](C)CO)C[C@H]2C)cc1,/,2,1,-88*
CCCC#Cc1cnc2c(c1)C(=O)N([C@@H](C)CO)C[C@@H](C)[C@@H](CN(C)S(=O)(=O)c1cccc(OC)c1)O2,88,/,-1,18
O=C(C[C@H]1CC[C@H]2[C@@H](COC[C@@H](O)CN2Cc2ccccc2F)O1)N[C@H]1CCN(Cc2ccccc2)C1,94,/,0,-41
COc1ccc(-c2ccccc2[C@H]2[C@@H](C#N)N(C(=O)C3CCC3)[C@H]2CO)cc1,/,/,-1,-3
COc1cccc(S(=O)(=O)N2CCCCN3[C@H](CO)[C@@H](c4ccc(-c5cccnc5)cc4)[C@H]3C2)c1,55,/,0,2
C[C@@H]1CN([C@H](C)CO)S(=O)(=O)c2ccc(-c3ccncc3)cc2O[C@@H]1CN(C)C(=O)c1ccc2c(c1)OCO2,55,0,-1,-6
C[C@@H]1CN([C@@H](C)CO)C(=O)c2c(c3ccccc3n2C)-c2ccccc2CO[C@@H]1CN(C)Cc1ccc(Cl)c(Cl)c1,/,/,-2,-87*
COc1ccc2c3c(n(C)c2c1)[C@H](CO)N(CC1CC1)CC31CCN(C(=O)Nc2ccccc2)CC1,/,/,-1,-65
N#C[C@@H]1[C@@H](c2ccc(-c3ccc(F)cc3)cc2)[C@@H](CO)N1C(=O)Cc1ccccc1,39,0,-2,-34
COc1ccc2c3c([nH]c2c1)[C@@H](CO)N(Cc1cccc(F)c1)CC31CCN(Cc2ccccn2)CC1,/,/,0,-92*
